High-throughput results (PubChem BioAssay)
An excerpt weighted towards active compounds, which were near 1.5% of everything screened.
HNF4A DNA FP – change in binding of human HNF4A to DNA, primary screen, biochemical, fluorescence polarization, FITC-DNA. Hepatocyte nuclear factor 4-alpha (Homo sapiens), P41235. 1 h. activity change, % at 10 µM. actives 0.3% (n = 360,000). AID 1224865, 2016; in the data active means activity change above about 30%, passing the limit was not always enough
NR1D1 modulator – modulators of Rev-erb alpha DNA binding, primary screen, biochemical, FITC-DNA, fluorescence polarization, uHTS | actives 0.79% (n = 370,000) | Nuclear receptor subfamily 1 group D member 1 (Homo sapiens), P20393 | activity, % at 10 µM | Rev-erbα–FITC-DNA binding, 90 min | AID 1259318, 2017;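 active means activity above about 14%, limit read from the data; passing the limit was not always enough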;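 further: 0% = DMSO wells with 35 nM protein and 100% = DMSO wells with 750 nM protein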
CSN inh – inhibitors of CSN-mediated cullin deneddylation, primary screen, biochemical, fluorescence polarization, uHTS; COP9 signalosome complex subunit 5 (Homo sapiens), Q92905; Purified CSN, SCF-Nedd8-OG deneddylation; inhibition, % at 12.5 µM; actives 0.38% (n = 360,000); AID 651999, 2013;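 active means pattern-corrected inhibition above about 35%, with an unprinted fluorescence ratio check between 0.5 and 1.5, limit read from the data, passing the limit was not always enough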;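 further: 0% = enzyme with substrate and 100% = substrate without enzyme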
Target sequence (Q92905 whole entry, looked up, one chain of several): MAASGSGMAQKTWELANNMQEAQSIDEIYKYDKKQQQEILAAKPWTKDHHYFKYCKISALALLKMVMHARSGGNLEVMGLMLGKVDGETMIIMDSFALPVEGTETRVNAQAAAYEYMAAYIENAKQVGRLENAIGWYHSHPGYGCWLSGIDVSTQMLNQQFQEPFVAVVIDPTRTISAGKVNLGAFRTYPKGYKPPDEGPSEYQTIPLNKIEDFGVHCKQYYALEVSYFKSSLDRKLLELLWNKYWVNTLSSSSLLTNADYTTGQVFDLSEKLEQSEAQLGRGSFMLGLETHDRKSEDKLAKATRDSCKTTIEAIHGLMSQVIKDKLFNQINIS
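assay system = purified human Csn5 enzyme expressed in HEK293T cells | amount = 0.24 nM enzyme | buffer or medium = Tris/NaCl/DTT buffer, pH 7.5 | reagent = 10 nM SCFSkp2-Nedd8OG | compound = one concentration, 12.5 µM, 0.25% DMSO | times = 90 min reaction at room temperature | signal = FP | read-out basis = % inhibition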
aDG glyco act – activators of alpha-DG glycosylation, primary screen, uHTS, Pro5-aDG cells, AlphaScreen; alpha-DG glycosylation AlphaScreen (IIH6); 0% Pro5, 100% B10-LARGE cell signal; activation, % at 10 µM; actives 0.22% (n = 360,000);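 active means activation of at least 8% versus controls, or a plate z-score of at least 8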;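 further: Pro5 are CHO cells carrying HIG-tagged alpha-DG that lacks glycosylation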
NR1D1 mod conf – modulators of Rev-erb alpha DNA binding, confirmation, biochemical, FITC-DNA, fluorescence polarization, single point | 90 min | activation, % at 25 µM | shares compounds with NR1D1 modulator | actives 61% (n = 3,000) | AID 1259319, 2017;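 active means activation at or above a set limit, or at least 3 SD above the negative control mean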;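 further: 0% = 35 nM protein with DMSO and 100% = 750 nM protein high control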
RORg counter – modulation of RORgamma DNA binding, dose response, counter-screen for Rev-erb alpha modulator project, biochemical, fluorescence polarization, FITC-DNA; shares compounds with NR1D1 modulator; purified RORgamma protein-FITC-DNA binding; IC50, µM; actives 8% (n = 910); AID 1259320, 2017;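 active means Compounds whose fitted half-maximal concentration for disrupting protein-DNA binding is below 10 micromolar; the record names Rev-erb in its text, so the target is in doubt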
* = called active by the depositor.

For CC(C)(C)c1nc(SCC(=O)Nc2ccc3c(c2)OCCO3)c2ccccc2n1 the results were HNF4A DNA FP -1, NR1D1 modulator 73*, CSN inh -1, aDG glyco act 0, NR1D1 mod conf 35* and RORg counter 3*.
`O=S(=O)(CC1NCCc2ccccc21)NCCc1ccccc1` (stereo not drawn) gave NR1D1 modulator 7.
Screening Cc1ccccc1-n1c(C)cc(/C=N/Nc2ccc([N+](=O)[O-])cn2)c1C returned HNF4A DNA FP 11, NR1D1 modulator -2, CSN inh 6 and aDG glyco act 0.
For C[C@@H]1COc2cc(Br)ccc2S(=O)(=O)N1Cc1cn(Cc2ccc(Cl)cc2)nn1 the results were NR1D1 modulator -2.
For COc1ccc2noc3c2c1C(=O)c1ccccc1-3 the results were HNF4A DNA FP -105, NR1D1 modulator 21*, CSN inh -79, aDG glyco act 0 and NR1D1 mod conf 1.
COc1ccc(C(=O)N2CCCC(CCC(=O)NCc3ccc(F)c(F)c3)C2)cc1F (stereo not drawn) was read as HNF4A DNA FP 3, NR1D1 modulator 2, CSN inh -3 and aDG glyco act 0.
For COc1ccc(CNS(=O)(=O)/C=C/c2ccccc2CNC(=O)OC(C)(C)C)cc1 the results were NR1D1 modulator 4.
Screening C=CCN1C(=O)C(O)(CC(=O)c2ccc(-n3cccc3)cc2)c2ccccc21 (stereo not drawn) returned HNF4A DNA FP 8, CSN inh -4 and aDG glyco act 0.
Cn1c(=O)c2[nH]c(SCC(=O)NCCc3cccc(F)c3)nc2n(C)c1=O was read as NR1D1 modulator -6.
`Cc1cc(N2CCCC2)ccc1/C=C1\NC(=S)N(C)C1=O` gave HNF4A DNA FP 153, NR1D1 modulator 30*, CSN inh 141, aDG glyco act 1, NR1D1 mod conf 50* and RORg counter >40.
`O=C1c2cccc3cccc(c23)C(=O)N1OS(=O)(=O)c1ccccc1` gave HNF4A DNA FP -2, NR1D1 modulator 59*, CSN inh -2, aDG glyco act 0 and NR1D1 mod conf 10.
Screening Cc1cc(C)cc(NC(=S)/C(=C(\[O-])c2ccc(Cl)cc2Cl)[n+]2ccc(C(C)(C)C)cc2)c1 returned HNF4A DNA FP 3, NR1D1 modulator 36*, CSN inh 6, aDG glyco act 0, NR1D1 mod conf 31* and RORg counter 7.9*.
For CC(C)COc1ccc(C(=O)Nc2scc(-c3ccc(Cl)cc3Cl)c2C(N)=O)cc1 the results were HNF4A DNA FP -3, NR1D1 modulator 31*, CSN inh -5, aDG glyco act 2 and NR1D1 mod conf 29*.
`O=C(CCCCCN1C(=O)C2C3C=CC(C3)C2C1=O)Nc1ccc2ncccc2c1` (stereo not drawn) gave NR1D1 modulator 1.
For CCn1c2ccccc2c2nn(C)c(=N)nc21 the results were HNF4A DNA FP 2, NR1D1 modulator 5, CSN inh -4 and aDG glyco act 0.
`COCc1cc(C)nc(Nc2ccc(C)c(C)c2)c1C#N` gave HNF4A DNA FP 1, NR1D1 modulator 25*, CSN inh 1, aDG glyco act 0 and NR1D1 mod conf 11.
`CCCCN(C)c1c2c(nc3ncnn13)CCCC2` gave NR1D1 modulator 0.
O=[N+]([O-])c1ccc(N=Nc2ccc(O)cc2O)cc1 was read as HNF4A DNA FP 4, NR1D1 modulator 37*, CSN inh -2, aDG glyco act -1 and NR1D1 mod conf 23*.
`O=C1OC(c2ccccc2)(c2ccccc2)c2ccsc21` gave HNF4A DNA FP 4, NR1D1 modulator 23*, CSN inh 5, aDG glyco act 0 and NR1D1 mod conf 20*.
Screening O=C(Nc1ccc(F)cc1)c1oc2ccccc2c1NC(=O)C1CCCC1 returned HNF4A DNA FP -3, NR1D1 modulator 26*, CSN inh -2, aDG glyco act 0 and NR1D1 mod conf 1.
CC(C)(C)C(=O)Nc1cc(S(=O)(=O)N2CCCCC2)ccc1N1CCCCC1 was read as HNF4A DNA FP -2, NR1D1 modulator 39*, CSN inh -3, aDG glyco act 0, NR1D1 mod conf 38* and RORg counter >40.
Screening COc1ccccc1-c1nc(SCC(=O)Nc2cc(C)on2)c2c(=O)n(C)c(=O)n(C)c2n1 returned HNF4A DNA FP 1, NR1D1 modulator 72*, CSN inh 8, aDG glyco act 0, NR1D1 mod conf 60* and RORg counter inactive.
`S=c1[nH]nc(-c2cc(-c3ccccc3)n[nH]2)n1N=Cc1c[nH]c2ccccc12` gave NR1D1 modulator 0.
Screening Cc1cc(Br)cn2c(Cc3cccc(F)c3)c(-c3cccc(Cl)c3)nc12 returned NR1D1 modulator 19* and NR1D1 mod conf 8.
`O=C(/C=C/c1ccccc1)Nc1scc(-c2ccccc2)c1C(=O)O` gave HNF4A DNA FP 3, NR1D1 modulator -3, CSN inh -7 and aDG glyco act 0.
Screening COc1ccc(S[C@]2(C(=O)N(C)C)CC(=O)N(S(=O)(=O)c3ccc(F)cc3)[C@@H]2c2ccc(OC)cc2)cc1 returned NR1D1 modulator 4.
For CCCN1CCc2c(sc(NC(=O)CCS(=O)(=O)c3ccccc3)c2C(=O)OC)C1 the results were HNF4A DNA FP 16, NR1D1 modulator -1, CSN inh 7 and aDG glyco act 3.
O=C(Cc1sc(-c2ccccc2)nc1-c1ccccc1)Nc1ccc(Cl)cc1 was read as HNF4A DNA FP 1, NR1D1 modulator 25*, CSN inh 2, aDG glyco act 0, NR1D1 mod conf 33* and RORg counter >40.
Screening CC(=O)c1ccc(NC(=O)NC2CCCCN(Cc3cccc(Cl)c3)C2=O)cc1 (stereo not drawn) returned NR1D1 modulator 4.
For CCOC(=O)c1ccc(Nc2cc(C)nc(-c3ccccc3O)n2)cc1 the results were HNF4A DNA FP -3, NR1D1 modulator 38*, CSN inh -5, aDG glyco act 0 and NR1D1 mod conf 3.
